# Results reported in ChEMBL document CHEMBL4819017 (Eur J Med Chem, 2021).
# Test system: not listed separately
# Assay: Metabolic stability in human liver microsomes assessed as parent compound remaining in presence of NADPH regenerating system at 0.5 uM measured after 15 mins by LC-MS/MS analysis
# Format: ADME, Microsome
# Conditions: read-out: Stabilty
# Summary of the method: (§1)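 Human, mouse or rat liver microsomes at 0.5 mg/ml protein with compound at 0.5 µM and NADPH-regenerating system, 37 °C with shaking. Control wells contain 0.1 M potassium phosphate instead of the regenerating system. Reaction stopped with acetonitrile/0.1% formic acid, centrifuged, supernatant analyzed by LC-MS/MS. Result is percent parent compound remaining.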
row,"remaining at 0.25 h, 0.5 µM",SMILES
1,89%,COc1ncc2cc1NS(=O)(=O)c1cc(c(F)cc1F)C(=O)NCc1cncc(c1)-c1ccnc3ccc-2cc13

# Biological target: Phosphatidylinositol 4,5-bisphosphate 3-kinase catalytic subunit alpha isoform (Homo sapiens, UniProt P42336)
# Assay: Inhibition of human full length p110alpha (1 to 1068 residues) expressed in baculovirus-infected Sf21 cells by ADP-Hunter Plus assay
# Conditions: not given
# Chain of Phosphatidylinositol 4,5-bisphosphate 3-kinase catalytic subunit alpha isoform (P42336 whole entry, the tested form may be a part, canonical isoform): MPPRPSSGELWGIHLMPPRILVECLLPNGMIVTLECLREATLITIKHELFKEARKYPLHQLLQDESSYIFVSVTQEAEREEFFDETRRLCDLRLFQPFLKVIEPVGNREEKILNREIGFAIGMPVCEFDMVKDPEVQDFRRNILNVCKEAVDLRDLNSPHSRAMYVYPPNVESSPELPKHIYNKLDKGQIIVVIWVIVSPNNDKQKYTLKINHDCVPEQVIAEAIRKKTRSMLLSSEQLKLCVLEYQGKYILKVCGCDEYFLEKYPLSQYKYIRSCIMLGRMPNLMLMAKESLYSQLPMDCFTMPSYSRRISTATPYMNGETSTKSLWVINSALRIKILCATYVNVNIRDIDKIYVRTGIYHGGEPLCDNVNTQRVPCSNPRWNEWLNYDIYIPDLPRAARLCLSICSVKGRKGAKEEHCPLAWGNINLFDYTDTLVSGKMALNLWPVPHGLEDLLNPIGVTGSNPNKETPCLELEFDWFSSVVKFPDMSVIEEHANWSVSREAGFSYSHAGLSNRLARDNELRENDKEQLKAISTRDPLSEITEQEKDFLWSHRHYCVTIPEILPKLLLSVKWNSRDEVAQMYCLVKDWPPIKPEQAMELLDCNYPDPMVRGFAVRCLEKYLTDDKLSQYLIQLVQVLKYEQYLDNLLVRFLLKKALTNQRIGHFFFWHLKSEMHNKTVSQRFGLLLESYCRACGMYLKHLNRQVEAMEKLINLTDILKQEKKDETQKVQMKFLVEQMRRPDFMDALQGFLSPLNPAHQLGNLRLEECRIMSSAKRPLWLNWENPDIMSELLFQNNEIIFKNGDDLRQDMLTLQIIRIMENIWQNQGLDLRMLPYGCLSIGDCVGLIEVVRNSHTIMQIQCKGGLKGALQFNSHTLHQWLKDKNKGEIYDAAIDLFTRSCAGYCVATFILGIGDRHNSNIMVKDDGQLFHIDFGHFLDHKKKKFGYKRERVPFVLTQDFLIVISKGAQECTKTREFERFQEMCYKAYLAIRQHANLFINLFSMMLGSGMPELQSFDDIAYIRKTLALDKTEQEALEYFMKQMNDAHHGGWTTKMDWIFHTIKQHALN
row,IC50,SMILES
1,0.0008 µM,COc1ncc2cc1NS(=O)(=O)c1cc(c(F)cc1F)C(=O)NCc1cncc(c1)-c1ccnc3ccc-2cc13

# Biological target: Voltage-gated inwardly rectifying potassium channel KCNH2 (Homo sapiens, UniProt Q12809)
# Assay: Inhibition of human ERG by fluorescence polarization assay
# Conditions: not given
# Summary of the method: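 Predictor h-ERG membrane preparations (sonicated) incubated with test compound dilutions and fluorescent tracer (working 4X tracer at 4 nM) at room temperature for ≥1 h. Read-out by fluorescence polarization, ex 530/25, em 590/35.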
# Chain of Voltage-gated inwardly rectifying potassium channel KCNH2 (Q12809 whole entry): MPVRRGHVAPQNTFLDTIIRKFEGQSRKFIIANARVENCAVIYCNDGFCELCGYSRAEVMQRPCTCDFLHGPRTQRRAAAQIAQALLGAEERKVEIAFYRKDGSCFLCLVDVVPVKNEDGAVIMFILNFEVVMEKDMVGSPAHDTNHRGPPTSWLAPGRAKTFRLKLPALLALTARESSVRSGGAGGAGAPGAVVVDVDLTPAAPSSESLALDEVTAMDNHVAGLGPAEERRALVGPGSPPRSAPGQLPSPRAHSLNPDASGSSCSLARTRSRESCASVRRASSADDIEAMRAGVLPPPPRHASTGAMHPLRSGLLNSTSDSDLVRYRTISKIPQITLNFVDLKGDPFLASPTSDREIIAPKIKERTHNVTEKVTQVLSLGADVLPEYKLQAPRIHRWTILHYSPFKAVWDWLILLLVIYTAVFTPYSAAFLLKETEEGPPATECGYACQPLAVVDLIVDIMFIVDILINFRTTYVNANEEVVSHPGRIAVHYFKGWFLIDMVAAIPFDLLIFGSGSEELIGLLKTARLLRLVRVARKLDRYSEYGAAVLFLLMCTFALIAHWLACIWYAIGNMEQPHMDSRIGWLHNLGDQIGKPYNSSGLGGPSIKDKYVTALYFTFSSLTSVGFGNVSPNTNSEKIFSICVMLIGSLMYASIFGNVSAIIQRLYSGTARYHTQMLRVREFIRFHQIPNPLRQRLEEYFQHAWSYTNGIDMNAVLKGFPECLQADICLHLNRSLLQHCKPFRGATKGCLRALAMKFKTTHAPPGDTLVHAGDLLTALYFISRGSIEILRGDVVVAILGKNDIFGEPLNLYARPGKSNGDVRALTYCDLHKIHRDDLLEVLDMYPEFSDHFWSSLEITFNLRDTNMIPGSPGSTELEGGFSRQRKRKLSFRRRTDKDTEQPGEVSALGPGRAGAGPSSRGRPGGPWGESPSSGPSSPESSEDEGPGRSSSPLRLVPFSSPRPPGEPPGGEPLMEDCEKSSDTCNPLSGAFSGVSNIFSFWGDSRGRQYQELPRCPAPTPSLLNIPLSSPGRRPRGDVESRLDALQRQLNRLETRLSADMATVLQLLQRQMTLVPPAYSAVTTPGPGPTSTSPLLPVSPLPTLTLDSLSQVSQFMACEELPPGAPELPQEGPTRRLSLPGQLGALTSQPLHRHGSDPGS
row,SMILES,IC50
1,COc1ncc2cc1NS(=O)(=O)c1cc(c(F)cc1F)C(=O)NCc1cncc(c1)-c1ccnc3ccc-2cc13,> 30 µM

# Species: Homo sapiens
# Assay: Selectivity ratio of IC50 for recombinant human GST tagged mTOR (1360 to 2549 residues) expressed in baculovirus expression system to IC50 for human full length p110alpha (1 to 1068 residues) expressed in baculovirus-infected Sf21 cells
# Conditions: not given
# Summary of the method: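 mTOR activity measured by LanthaScreen assay. PI3K-α activity measured by ADP Hunter Plus (ADP accumulation, fluorescence ex 544/em 580 nm), normalized to no-compound control and fitted to a sigmoid dose-response curve. IC50s are the average of two independent experiments. Ratio is mTOR IC50 over PI3K-α IC50.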
row,SMILES,Ratio IC50
1,COc1ncc2cc1NS(=O)(=O)c1cc(c(F)cc1F)C(=O)NCc1cncc(c1)-c1ccnc3ccc-2cc13,27.8

# Test system: not listed separately
# Assay: AUC(infinity) in BALB/c mouse at 10 mg/kg, po measured for 8 hrs
# Format: ADME, organism-based
# Parameters: route oral, time 8 hrs, dose 10 mg/kg
# Conditions: in vivo
# Summary of the method: (§2)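 BALB/c mice dosed I.V. or P.O. at the stated dose; plasma levels followed for 8 h. Parameters from noncompartmental analysis: AUC (h.ng/ml), T1/2 (h), Cl (L/h/Kg), Vd (L/Kg), Cmax (ng/ml), Tmax (h).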
row,AUC(0-inf),SMILES
1,7680 ng·h/mL,COc1ncc2cc1NS(=O)(=O)c1cc(c(F)cc1F)C(=O)NCc1cncc(c1)-c1ccnc3ccc-2cc13

# Biological target: T1, Cytochrome P450 1A2 (Homo sapiens, UniProt P05177)
# T1 sequence (P05177 whole entry): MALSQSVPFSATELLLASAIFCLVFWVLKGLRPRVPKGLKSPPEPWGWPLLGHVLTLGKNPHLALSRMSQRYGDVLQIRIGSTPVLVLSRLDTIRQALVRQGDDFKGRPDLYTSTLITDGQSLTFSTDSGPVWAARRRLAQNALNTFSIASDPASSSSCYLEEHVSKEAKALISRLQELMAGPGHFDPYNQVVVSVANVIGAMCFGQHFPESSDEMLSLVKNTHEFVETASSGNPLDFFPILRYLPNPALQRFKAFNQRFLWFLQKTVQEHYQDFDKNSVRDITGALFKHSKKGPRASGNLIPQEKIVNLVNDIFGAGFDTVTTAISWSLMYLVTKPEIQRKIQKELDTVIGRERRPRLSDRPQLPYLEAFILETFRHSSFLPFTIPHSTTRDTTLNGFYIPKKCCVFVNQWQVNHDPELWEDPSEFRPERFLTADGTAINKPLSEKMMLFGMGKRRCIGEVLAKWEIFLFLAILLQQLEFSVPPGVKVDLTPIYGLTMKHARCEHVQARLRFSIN
# Assay: Inhibition of CYP1A2 (unknown origin) using Luciferin-ME as substrate at 10 uM preincubated with enzyme and substrate for 5 mins followed by addition of NADPH regeneration system and measured after 60 mins by luminescence method
# Format: ADME
# Conditions: not given
# Summary of the method: (§3)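 P450-Glo luminescence assays with these substrates: Luciferin-ME (CYP1A2), Luciferin-PPXE (CYP3A4), Luciferin-H (CYP2C9), LuciferinH-EG (CYP2C19), Luciferin-ME-EG (CYP2D6). Compounds run in 1/3 serial dilutions from 10 µM in 0.5% DMSO with enzyme and substrate. After 5 min preincubation, NADPH regeneration reagent added; 60 min at 37 °C, then detection reagent for 30 min. Background subtracted.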
row,IC50,SMILES
1,> 30 µM,COc1ncc2cc1NS(=O)(=O)c1cc(c(F)cc1F)C(=O)NCc1cncc(c1)-c1ccnc3ccc-2cc13

# Biological target: Cytochrome P450 2C19 (Homo sapiens, UniProt P33261)
# Assay: Inhibition of CYP2C19 (unknown origin) using LuciferinH-EG as substrate at 10 uM preincubated with enzyme and substrate for 5 mins followed by addition of NADPH regeneration system and measured after 60 mins by luminescence method
# Format: ADME
# Conditions: not given
# Summary of the method: as §3
# Chain of Cytochrome P450 2C19 (P33261 whole entry): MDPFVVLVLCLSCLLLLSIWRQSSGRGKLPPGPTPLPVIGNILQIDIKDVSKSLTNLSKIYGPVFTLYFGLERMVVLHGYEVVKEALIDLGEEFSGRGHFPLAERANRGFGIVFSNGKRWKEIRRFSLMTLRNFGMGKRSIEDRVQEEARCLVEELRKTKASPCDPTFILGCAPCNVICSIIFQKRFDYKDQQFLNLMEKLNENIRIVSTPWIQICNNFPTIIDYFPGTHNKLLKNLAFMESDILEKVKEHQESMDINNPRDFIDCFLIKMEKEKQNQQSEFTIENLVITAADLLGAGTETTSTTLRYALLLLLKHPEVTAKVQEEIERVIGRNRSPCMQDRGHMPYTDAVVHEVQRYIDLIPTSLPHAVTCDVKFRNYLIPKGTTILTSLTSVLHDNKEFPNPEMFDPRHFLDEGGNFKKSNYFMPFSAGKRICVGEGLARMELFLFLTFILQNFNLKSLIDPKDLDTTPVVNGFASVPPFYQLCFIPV
row,IC50,SMILES
1,> 30 µM,COc1ncc2cc1NS(=O)(=O)c1cc(c(F)cc1F)C(=O)NCc1cncc(c1)-c1ccnc3ccc-2cc13

# Biological target: Cytochrome P450 3A4 (Homo sapiens, UniProt P08684)
# Assay: Inhibition of CYP3A4 (unknown origin) using Luciferin-PPXE as substrate at 10 uM preincubated with enzyme and substrate for 5 mins followed by addition of NADPH regeneration system and measured after 60 mins by luminescence method
# Format: ADME
# Conditions: not given
# Summary of the method: as §3
# Chain of Cytochrome P450 3A4 (P08684 whole entry): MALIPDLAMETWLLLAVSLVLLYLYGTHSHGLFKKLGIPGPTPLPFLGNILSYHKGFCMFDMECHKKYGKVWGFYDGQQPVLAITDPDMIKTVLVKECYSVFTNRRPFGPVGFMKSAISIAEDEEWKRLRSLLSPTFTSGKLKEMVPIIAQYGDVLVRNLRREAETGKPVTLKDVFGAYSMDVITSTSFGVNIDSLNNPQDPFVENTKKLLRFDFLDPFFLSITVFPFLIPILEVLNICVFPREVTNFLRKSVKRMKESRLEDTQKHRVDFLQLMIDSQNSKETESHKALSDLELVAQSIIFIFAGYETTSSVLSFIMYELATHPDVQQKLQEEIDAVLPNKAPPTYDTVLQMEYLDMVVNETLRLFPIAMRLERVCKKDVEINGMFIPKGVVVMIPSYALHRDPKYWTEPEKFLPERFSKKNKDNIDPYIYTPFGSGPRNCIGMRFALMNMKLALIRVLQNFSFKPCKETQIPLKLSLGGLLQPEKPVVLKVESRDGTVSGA
row,IC50,SMILES
1,> 30 µM,COc1ncc2cc1NS(=O)(=O)c1cc(c(F)cc1F)C(=O)NCc1cncc(c1)-c1ccnc3ccc-2cc13

# Test system: not listed separately
# Assay: Metabolic stability in rat liver microsomes assessed as parent compound remaining in presence of NADPH regenerating system at 0.5 uM measured after 15 mins by LC-MS/MS analysis
# Format: ADME, Microsome
# Conditions: read-out: Stabilty
# Summary of the method: as §1
row,"remaining at 0.25 h, 0.5 µM",SMILES
1,97%,COc1ncc2cc1NS(=O)(=O)c1cc(c(F)cc1F)C(=O)NCc1cncc(c1)-c1ccnc3ccc-2cc13

# Test system: not listed separately
# Assay: Volume of distribution in BALB/c mouse at 5 mg/kg, iv measured for 8 hrs
# Format: ADME, organism-based
# Conditions: in vivo
# Summary of the method: (§4)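 Dosing in BALB-C mice intravenously or orally, with plasma sampled over 8 h. Parameters (AUC, T1/2, Cl, Vd, Cmax, Tmax) come from a noncompartmental model. Units: AUC h.ng/ml, Vd L/Kg, Cmax ng/ml, Tmax h.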
row,Vd,SMILES
1,0.28 L/kg,COc1ncc2cc1NS(=O)(=O)c1cc(c(F)cc1F)C(=O)NCc1cncc(c1)-c1ccnc3ccc-2cc13

# Test system: not listed separately
# Assay: Plasma concentration in BALB/c mouse at 10 mg/kg, po measured for 8 hrs
# Format: ADME, organism-based
# Conditions: not given
# Summary of the method: as §4
row,concentration at 8 h,SMILES
1,264 ng/mL,COc1ncc2cc1NS(=O)(=O)c1cc(c(F)cc1F)C(=O)NCc1cncc(c1)-c1ccnc3ccc-2cc13

# Biological target: Serine/threonine-protein kinase mTOR (Homo sapiens, UniProt P42345)
# Assay: Inhibition of recombinant human GST tagged mTOR (1360 to 2549 residues) expressed in baculovirus expression system measured by LanthaScreen assay
# Conditions: not given
# Summary of the method: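 mTOR inhibition measured by LanthaScreen assay; IC50 values average two independent experiments.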
row,IC50,SMILES
1,0.0223 µM,COc1ncc2cc1NS(=O)(=O)c1cc(c(F)cc1F)C(=O)NCc1cncc(c1)-c1ccnc3ccc-2cc13

# Test system: not listed separately
# Assay: Cmax in BALB/c mouse at 10 mg/kg, po measured for 8 hrs
# Format: ADME, organism-based
# Parameters: route oral, dose 10 mg/kg, time 8 hrs
# Conditions: in vivo
# Summary of the method: as §2
row,Cmax,SMILES
1,3390 ng/mL,COc1ncc2cc1NS(=O)(=O)c1cc(c(F)cc1F)C(=O)NCc1cncc(c1)-c1ccnc3ccc-2cc13

# Test system: not listed separately
# Assay: Half life in BALB/c mouse at 10 mg/kg, po measured for 8 hrs
# Format: ADME, organism-based
# Conditions: in vivo
# Summary of the method: as §2
row,half-life,SMILES
1,167 min,COc1ncc2cc1NS(=O)(=O)c1cc(c(F)cc1F)C(=O)NCc1cncc(c1)-c1ccnc3ccc-2cc13

# Test system: not listed separately
# Assay: Tmax in BALB/c mouse at 10 mg/kg, po measured for 8 hrs
# Format: ADME, organism-based
# Conditions: in vivo
# Summary of the method: as §4
row,Tmax,SMILES
1,15 min,COc1ncc2cc1NS(=O)(=O)c1cc(c(F)cc1F)C(=O)NCc1cncc(c1)-c1ccnc3ccc-2cc13

# Test system: not listed separately
# Assay: Half life in BALB/c mouse at 5 mg/kg, iv measured for 8 hrs
# Format: ADME, organism-based
# Conditions: in vivo
# Summary of the method: as §2
row,half-life,SMILES
1,34.2 min,COc1ncc2cc1NS(=O)(=O)c1cc(c(F)cc1F)C(=O)NCc1cncc(c1)-c1ccnc3ccc-2cc13

# Test system: not listed separately
# Assay: Clearance in BALB/c mouse at 5 mg/kg, iv measured for 8 hrs
# Format: ADME, organism-based
# Conditions: in vivo
# Summary of the method: as §2
row,clearance,SMILES
1,8.83 mL/min/kg,COc1ncc2cc1NS(=O)(=O)c1cc(c(F)cc1F)C(=O)NCc1cncc(c1)-c1ccnc3ccc-2cc13

# Biological target: Cytochrome P450 2C9 (Homo sapiens, UniProt P11712)
# Assay: Inhibition of CYP2C9 (unknown origin) using Luciferin-H as substrate at 10 uM preincubated with enzyme and substrate for 5 mins followed by addition of NADPH regeneration system and measured after 60 mins by luminescence method
# Format: ADME
# Conditions: not given
# Summary of the method: as §3
# Chain of Cytochrome P450 2C9 (P11712 whole entry): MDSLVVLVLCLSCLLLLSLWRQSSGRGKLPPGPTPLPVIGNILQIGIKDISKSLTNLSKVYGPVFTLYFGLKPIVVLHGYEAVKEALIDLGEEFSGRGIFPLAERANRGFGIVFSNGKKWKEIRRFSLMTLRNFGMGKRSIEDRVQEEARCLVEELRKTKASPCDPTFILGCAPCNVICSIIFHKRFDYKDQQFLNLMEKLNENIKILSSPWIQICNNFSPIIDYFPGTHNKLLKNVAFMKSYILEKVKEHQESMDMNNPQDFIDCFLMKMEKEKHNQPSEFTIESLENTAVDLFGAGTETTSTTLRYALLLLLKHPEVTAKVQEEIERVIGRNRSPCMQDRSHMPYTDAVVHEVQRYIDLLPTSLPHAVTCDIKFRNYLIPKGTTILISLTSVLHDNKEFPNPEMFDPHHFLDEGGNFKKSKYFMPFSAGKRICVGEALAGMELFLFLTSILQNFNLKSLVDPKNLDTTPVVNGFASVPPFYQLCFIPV
row,IC50,SMILES
1,8.3 µM,COc1ncc2cc1NS(=O)(=O)c1cc(c(F)cc1F)C(=O)NCc1cncc(c1)-c1ccnc3ccc-2cc13

# Test system: not listed separately
# Assay: Metabolic stability in mouse liver microsomes assessed as parent compound remaining in presence of NADPH regenerating system at 0.5 uM measured after 15 mins by LC-MS/MS analysis
# Format: ADME, Microsome
# Conditions: read-out: Stabilty
# Summary of the method: as §1
row,"remaining at 0.25 h, 0.5 µM",SMILES
1,88%,COc1ncc2cc1NS(=O)(=O)c1cc(c(F)cc1F)C(=O)NCc1cncc(c1)-c1ccnc3ccc-2cc13

# Biological target: Cytochrome P450 2D6 (Homo sapiens, UniProt P10635)
# Assay: Inhibition of CYP2D6 (unknown origin) using Luciferin-ME-EG as substrate at 10 uM preincubated with enzyme and substrate for 5 mins followed by addition of NADPH regeneration system and measured after 60 mins by luminescence method
# Format: ADME
# Conditions: not given
# Summary of the method: as §3
# Chain of Cytochrome P450 2D6 (P10635 whole entry): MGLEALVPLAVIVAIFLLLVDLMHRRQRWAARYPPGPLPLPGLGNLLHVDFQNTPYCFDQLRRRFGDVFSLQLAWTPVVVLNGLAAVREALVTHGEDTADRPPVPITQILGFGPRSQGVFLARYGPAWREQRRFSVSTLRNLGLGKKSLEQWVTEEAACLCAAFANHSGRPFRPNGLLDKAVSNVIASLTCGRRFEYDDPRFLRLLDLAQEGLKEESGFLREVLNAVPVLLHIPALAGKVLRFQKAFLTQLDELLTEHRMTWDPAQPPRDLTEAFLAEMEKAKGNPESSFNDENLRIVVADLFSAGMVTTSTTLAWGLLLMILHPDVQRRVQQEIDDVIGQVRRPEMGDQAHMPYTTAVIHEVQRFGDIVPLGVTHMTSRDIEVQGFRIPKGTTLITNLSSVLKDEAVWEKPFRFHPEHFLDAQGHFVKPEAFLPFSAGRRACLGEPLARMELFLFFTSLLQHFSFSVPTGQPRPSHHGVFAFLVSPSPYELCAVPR
row,IC50,SMILES
1,> 30 µM,COc1ncc2cc1NS(=O)(=O)c1cc(c(F)cc1F)C(=O)NCc1cncc(c1)-c1ccnc3ccc-2cc13

# Test system: not listed separately
# Assay: AUC (infinity) in BALB/c mouse at 5 mg/kg, iv measured for 8 hrs
# Format: ADME, organism-based
# Parameters: route intravenous, dose 5 mg/kg, time 8 hrs
# Conditions: in vivo
# Summary of the method: as §2
row,AUC(0-inf),SMILES
1,9470 ng·h/mL,COc1ncc2cc1NS(=O)(=O)c1cc(c(F)cc1F)C(=O)NCc1cncc(c1)-c1ccnc3ccc-2cc13

# Test system: not listed separately
# Assay: Oral bioavailability in BALB/c mouse at 10 mg/kg measured for 8 hrs
# Format: ADME, organism-based
# Conditions: in vivo
# Summary of the method: as §2
row,bioavailability,SMILES
1,40.6%,COc1ncc2cc1NS(=O)(=O)c1cc(c(F)cc1F)C(=O)NCc1cncc(c1)-c1ccnc3ccc-2cc13

# Test system: not listed separately
# Assay: Inhibition of PI3K/mTOR in human U2OS cells assessed as inhibition of AKT1 phosphorylation at Ser473 residue by C-ELISA
# Format: cell-based
# Conditions: not given
# Summary of the method: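 U2OS osteosarcoma cells grown in 0.1% FBS and serum-stimulated. Endogenous phospho-AKT1 Ser473 quantified by cell-based ELISA with chemiluminescent substrate. Signal plotted against inhibitor concentration and fitted to a sigmoid dose-response curve.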
row,EC50,SMILES
1,0.0107 µM,COc1ncc2cc1NS(=O)(=O)c1cc(c(F)cc1F)C(=O)NCc1cncc(c1)-c1ccnc3ccc-2cc13
